Test [1] in a line: nonspecific flux increase, KCNQ1-free cells – parental CHO cells, counter-screen for KCNQ1 potentiator project (AID 493006;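 active means duplicate-averaged activation above buffer control mean plus 5 SD of those controls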;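 on activation: fluorescence ratio of max minus min over baseline after K+ and Tl+ depolarization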). The conditions noted are these: parental CHO-K1 cells, FluxOR thallium flux, at 10 µM; hits give high values. In short, it runs like this:
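Material: untransfected host CHO-K1 cells with FluxOR thallium dye. Timing: overnight 37 °C plating, 90 min RT dye, 20 min compound. Detection: kinetic FluxOR fluorescence, 10 s baseline, 110 s after stimulus. Read-out basis: max-minus-min fluorescence over baseline, percent of buffer-to-R-L3 span. Replicates: duplicate wells per compound, percent values averaged.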
Background: The purpose of a counterscreen is to sort out artefacts and off-target activity.

Test [2] addresses Potassium voltage-gated channel subfamily KQT member 1 (Homo sapiens) (UniProt P51787). The experiment in a line: enhancement of KCNQ1 channel thallium flux – FluxOR thallium flux, CHO cells, duplicates, confirmation (AID 493007).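 On outcome: cells depolarized by a potassium plus thallium sulfate stimulus after compound.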 The conditions noted are these: KCNQ1 cell line, FluxOR thallium flux fluorescence, at 10 µM; hits give high values, % of reference activator effect, buffer zero. In short, it runs like this: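 Test system – KCNQ1-expressing CHO cell line · Incubation – FluxOR dye loading 90 min, compound exposure 20 min, room temperature · Detection – FluxOR Tl+ flux fluorescence, 10 s baseline plus 110 s recording · Controls – buffer-only wells as 0% and R-L3 activator as 100%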

The target in test [3] is Potassium voltage-gated channel subfamily KQT member 2 (Rattus norvegicus) (UniProt O88943). In words: KCNQ2 thallium flux enhancement – KCNQ2-CHO-K1 cells, selectivity assay for KCNQ1 potentiator project (AID 493009;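 active means mean duplicate potentiation above the buffer control mean plus 5 SD of buffer wells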;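 further: assay conditions were tuned for KCNQ1 rather than KCNQ2 modulators; signal is max minus min fluorescence divided by baseline after thallium stimulus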). The conditions noted are these: FluxOR thallium flux fluorescence, at 10 µM; hits give high values, scaled: buffer 0, activator control 100.
The target of test [4] is Potassium voltage-gated channel subfamily KQT member 1 (Homo sapiens) (UniProt P51787). The experiment in a line: KCNQ1 activators by electrophysiology – IonWorks patch clamp, KCNQ1-CHO cells, orthogonal assay for KCNQ1 potentiator project, confirmation (AID 493184;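 active means current rise at least 3 SD above the untreated control mean in each of two repeat wells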;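 on current potentiation: percent change of the same well's current before compound addition so 0% = no change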). The conditions noted are these: automated patch clamp current, at 10 µM; hits give high values. The gist of the method:
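Read-out: Percent current increase versus pre-compound level | Assay system: CHO cells carrying KCNQ1 | Measured by: Automated perforated-patch electrophysiology | Medium: External bath solution at pH 7.4 | Dosing: One dose, 10 µM final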
In general terms: In patch-clamp work, channel activity is measured electrically.

Test [5] deals with Potassium voltage-gated channel subfamily E member 1 (Homo sapiens) + Potassium voltage-gated channel subfamily KQT member 1 (Homo sapiens) (UniProt P15382+P51787). In words: KCNQ1-E1 channel activation – thallium flux, CHO-K1 KCNQ1/E1 cells, selectivity assay for KCNQ1 potentiator project, confirmation (AID 493186;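 active means mean duplicate activation above the buffer control mean plus 5 SD of those controls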). The conditions noted are these: FluxOR thallium flux, at 10 µM; hits give high values. The gist of the method:
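Test system: CHO-K1 cells with KCNQ1/E1; dosing: one test concentration; signal: FluxOR Tl+ flux fluorescence, kinetic read; incubation: 90-min dye loading then 20-min compound exposure, both at room temperature; read-out basis: percent of R-L3 effect over buffer; replication: duplicate wells per compound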

Active and inactive are the calls of the source.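 How the source made its calls, unless noted: active means potentiation averaged over duplicate wells exceeding buffer-only control mean by more than 3 SD; inactive means the rest.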

Sequence of Potassium voltage-gated channel subfamily KQT member 1 (Homo sapiens) (P51787 whole entry, looked up): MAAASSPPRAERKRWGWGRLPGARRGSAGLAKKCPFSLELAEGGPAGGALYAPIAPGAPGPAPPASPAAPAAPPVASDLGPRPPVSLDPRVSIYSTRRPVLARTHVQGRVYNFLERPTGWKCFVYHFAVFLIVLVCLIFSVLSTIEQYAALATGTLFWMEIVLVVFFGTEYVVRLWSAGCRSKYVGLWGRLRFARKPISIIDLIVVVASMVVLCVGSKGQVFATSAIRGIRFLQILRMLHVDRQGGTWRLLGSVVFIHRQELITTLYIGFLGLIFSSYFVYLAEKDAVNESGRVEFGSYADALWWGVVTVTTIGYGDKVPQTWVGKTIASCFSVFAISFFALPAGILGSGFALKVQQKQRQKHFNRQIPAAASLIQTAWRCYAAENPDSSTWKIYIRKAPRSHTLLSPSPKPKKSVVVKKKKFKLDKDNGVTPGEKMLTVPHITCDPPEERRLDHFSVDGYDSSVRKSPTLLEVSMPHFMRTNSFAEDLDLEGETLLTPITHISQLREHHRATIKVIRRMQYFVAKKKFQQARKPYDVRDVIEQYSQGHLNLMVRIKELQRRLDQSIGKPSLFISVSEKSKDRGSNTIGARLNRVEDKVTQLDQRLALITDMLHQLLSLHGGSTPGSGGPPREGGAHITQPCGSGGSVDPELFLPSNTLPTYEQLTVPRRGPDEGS
Sequence of Potassium voltage-gated channel subfamily KQT member 2 (Rattus norvegicus) (O88943 whole entry, looked up): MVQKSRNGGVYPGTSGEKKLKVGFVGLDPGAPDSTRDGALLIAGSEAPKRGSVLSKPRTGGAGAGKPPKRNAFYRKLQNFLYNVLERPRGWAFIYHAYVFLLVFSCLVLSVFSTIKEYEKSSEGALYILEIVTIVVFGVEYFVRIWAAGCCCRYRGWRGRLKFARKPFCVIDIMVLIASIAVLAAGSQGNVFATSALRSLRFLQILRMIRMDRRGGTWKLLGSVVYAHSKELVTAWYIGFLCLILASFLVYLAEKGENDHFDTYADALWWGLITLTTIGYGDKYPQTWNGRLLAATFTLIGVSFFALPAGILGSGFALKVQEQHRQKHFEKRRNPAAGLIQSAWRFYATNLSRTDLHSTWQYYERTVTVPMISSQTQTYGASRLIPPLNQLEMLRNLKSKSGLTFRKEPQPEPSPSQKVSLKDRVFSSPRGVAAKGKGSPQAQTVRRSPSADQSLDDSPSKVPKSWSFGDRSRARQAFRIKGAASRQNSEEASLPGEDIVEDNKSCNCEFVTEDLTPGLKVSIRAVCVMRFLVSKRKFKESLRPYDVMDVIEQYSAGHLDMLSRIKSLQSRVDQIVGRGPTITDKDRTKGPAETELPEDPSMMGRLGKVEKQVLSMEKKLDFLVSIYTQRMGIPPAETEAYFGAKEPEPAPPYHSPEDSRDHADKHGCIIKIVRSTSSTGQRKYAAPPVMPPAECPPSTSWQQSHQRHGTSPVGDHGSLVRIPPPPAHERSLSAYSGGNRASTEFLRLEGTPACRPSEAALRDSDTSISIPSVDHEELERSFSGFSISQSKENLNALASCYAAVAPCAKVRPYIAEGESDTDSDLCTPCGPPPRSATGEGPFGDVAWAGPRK
Sequence of Potassium voltage-gated channel subfamily E member 1 (Homo sapiens) + Potassium voltage-gated channel subfamily KQT member 1 (Homo sapiens) (P51787 whole entry, looked up): as the sequence (P51787 whole entry, looked up) above

Take `COc1ccc(Cn2c(=O)c3[nH]cnc3n(-c3ccccc3C)c2=O)cc1`: the outcome in test [1], in test [2], in test [3], in test [4] and in test [5] was inactive.
With `COC(=O)C1=C(C)Nc2nc(-c3ccccc3)nn2C1c1ccc(C)o1` (configuration not stated), the outcome in test [1], in test [3], in test [4] and in test [5] was inactive. For the same compound, the potentiation in test [2] is 30% (active).
Regarding `O=C(COc1ccccc1Cl)NC(=S)N1CCc2ccccc21`, the outcome in test [1], in test [2], in test [3], in test [4] and in test [5] was inactive.
As for `CCc1ccc(NC(=O)/C(C#N)=C/c2ccncc2)cc1`, the result in test [1], in test [2], in test [3], in test [4] and in test [5] was inactive.
Take `COc1ccc(C2SCC(=O)N2c2nc3ccccc3s2)cc1` (configuration not stated): the result in test [1], in test [2], in test [3] and in test [5] was inactive. Also, the current potentiation in test [4] is 26.4% (active).
For `O=c1cc2c(nn1Cc1c(Cl)cccc1Cl)-c1ccccc1CC2`, the outcome in test [1], in test [3], in test [4] and in test [5] was inactive. Moreover, the potentiation in test [2] is 24% (active).
On to `COc1ccc(-c2nn(-c3ccccc3)cc2C(=O)NC(=S)NNC(=O)c2ccncc2)cc1`, for which the result in test [1], in test [3], in test [4] and in test [5] was inactive. In test [2], the potentiation is 17.5% (active).
As to `COc1ccc(-c2nnc(NC(=O)c3ccc(S(=O)(=O)N4CCCc5ccccc54)cc3)o2)cc1`, the result in test [1], in test [2], in test [3], in test [4] and in test [5] was inactive.
Turning to `CCOC(=O)c1cnn(-c2nc(SC)nc3sc4c(c23)CCCC4)c1N`, the outcome in test [1], in test [4] and in test [5] was inactive. Also, the results for the potentiation in test [2] and in test [3] were 29.5% (active) and 142% (active), respectively.
Turning to `CN(C)c1ccnc(N(Cc2ccccc2)Cc2ccccc2)c1C#N`, the outcome in test [1], in test [2], in test [3], in test [4] and in test [5] was inactive.
For `CCOC(=O)N1CCC(N2C(=O)c3ccc(C(=O)NCCC(C)C)cc3C2=O)CC1`, the outcome in test [1], in test [4] and in test [5] was inactive. The potentiation is 69% (active) in test [2] and 150% (active) in test [3].
For the compound `CCCOc1ccc(C(=O)NNC(=S)NC(=O)c2cc(-c3ccccc3)nc3ccccc23)cc1`, the result in test [1], in test [3], in test [4] and in test [5] was inactive. Further, the potentiation in test [2] is 23.5% (active).
On to `O=C(CN(CC1CCCO1)C(=O)CNS(=O)(=O)c1ccc(Cl)cc1)NC1CCCC1` (configuration not stated), for which the result in test [1], in test [2], in test [3], in test [4] and in test [5] was inactive.
For `O=C(N/N=C/c1ccc(-c2ccccc2)o1)c1ccccc1O`, the outcome in test [1], in test [3], in test [4] and in test [5] was inactive. The potentiation in test [2] was 31% (active).
For `COc1ccc(-c2cc(-c3ccccc3)c(C#N)c(=S)[nH]2)cc1`, the result in test [1], in test [2], in test [3], in test [4] and in test [5] was inactive.
With `CCCC(=O)n1nc(-c2ccc(C)cc2)nc1NCc1ccco1`, the result in test [1], in test [4] and in test [5] was inactive. Further, the potentiation is 80% (active) in test [2] and 148% (active) in test [3].
On to `CCOc1cc(CN2CCOCC2)cc(C(C)=O)c1`, for which the outcome in test [1], in test [3], in test [4] and in test [5] was inactive. Further, the potentiation in test [2] was 23.5% (active).
For `O=C(N1CCCCC1)N1CCN(C(=O)N2CCCCC2)CC1`, the outcome in test [1], in test [3], in test [4] and in test [5] was inactive. Further, the potentiation in test [2] was 19% (active).
Turning to `CCC1=NN2C(=N)/C(=C/c3ccc(OS(=O)(=O)c4ccccc4)c(OC)c3)C(=O)N=C2S1`, the outcome in test [1], in test [2], in test [3], in test [4] and in test [5] was inactive.
As for `CCOc1ccccc1NC1=C(Cl)C(=O)N(c2ccccc2)C1=O`, the result in test [1], in test [2] and in test [4] was inactive.
Consider `Cc1ccc(-n2c(-c3ccc(Cl)cc3)n[nH]c2=S)c(C)c1`, for which the outcome in test [1], in test [2] and in test [4] was inactive.
As for `CCOc1ccc(-n2c(=S)sc3c(=O)n(-c4ccccc4)c(SC)nc32)cc1`, the result in test [1], in test [2] and in test [4] was inactive.
`CN(C(=S)NC(=O)c1ccccc1Br)C1CCCCC1`: in test [1], the activation is 206% (active). The potentiation in test [2] was 44% (active). Further, the result in test [4] was inactive.
As to `N=C1/C(=C\c2ccc(-c3cccc(Cl)c3)o2)C(=O)N=C2SC=C(c3ccccc3)N12`, the result in test [1] and in test [4] was inactive. Further, the potentiation in test [2] is 29% (active).
Consider `COc1ccc2c(c1)[nH]c1c(=O)n(/N=C/c3ccc(OC)c(CN4CCCC4)c3)cnc12`, for which the outcome in test [1], in test [2], in test [3], in test [4] and in test [5] was inactive.
With `O=[N+]([O-])c1ccc(C(O)C(CO)NC(=S)Nc2ccccc2)cc1` (configuration not stated), the result in test [1], in test [2] and in test [4] was inactive.
Turning to `CC(=O)c1ccc(NC(=S)NC(=O)c2c(Cl)c(C)nn2C)cc1`, the outcome in test [1], in test [2] and in test [4] was inactive.
Take `CNCCC=C1c2ccccc2CCc2ccccc21`: the activation in test [1] was 150% (active). The potentiation in test [2] was 76% (active). Besides, in test [4], the outcome was inactive.
Turning to `Cc1cccc(N(CC(=O)NC2CCCC2)C(=O)c2csnn2)c1C`, the outcome in test [1], in test [2] and in test [4] was inactive.
Regarding `Cc1cccc(-n2c(=S)[nH]c3c(oc4ccccc43)c2=O)c1`, the activation in test [1] was 139% (active). Besides, the outcome in test [2] and in test [4] was inactive.
As to `C/C(=N\OCC(=O)Nc1ccc(OC(F)(F)F)cc1)c1ccc2c(c1)OCCO2`, the result in test [1], in test [2] and in test [4] was inactive.
Take `NC(=O)c1ccc(N2CCNC(=O)C2)c([N+](=O)[O-])c1`: the outcome in test [1], in test [2] and in test [4] was inactive.
Take `CCCn1c(SCC(=O)Nc2cccc(NC(C)=O)c2)nnc1C(C)C`: the outcome in test [1], in test [2] and in test [4] was inactive.
With `CSc1cccc(NC(=O)CN2C(=O)c3ccccc3S2(=O)=O)c1`, the result in test [1], in test [2] and in test [4] was inactive.

These data come from PubChem BioAssay.
